Results on 19 molecules are retold here after ChEMBL document CHEMBL4043202, “Synthesis, pH dependent, plasma and enzymatic stability of bergenin prodrugs for potential use against rheumatoid arthritis” (Bioorg Med Chem, 2017).

The nature of data set [1]: Stability in pH 6.8 SIF assessed as compound remaining level at 120 mg/mL incubated for 24 hrs at 37 degC by HPLC method. In short, it runs like this:
(§1)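 SGF (pH 1.2) and SIF (pH 6.8) were prepared per USP 2000. Compound was incubated at 37 °C and sampled at 0 and 24 h. Samples were quenched with ice-cold acetonitrile and centrifuged. Prodrug and bergenin were measured by compound-specific isocratic RP-C8 HPLC-UV. Each analysis in triplicate.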

Data set [2] can be described thus: Stability in pH 4.0 phosphate buffer assessed as compound remaining level at […] incubated for 24 hrs at 37 degC by HPLC method. To be noted: for remaining at 24 h: pH 4.0 phosphate buffer, pH 4, read-out: Stability. It is filed as physicochemical.
Data set [3] is described as follows: Partition coefficient, log P of the compound in water/n-octanol at pH 7.4 at 25 degC by HPLC method. It is filed as physicochemical. The procedure, abridged: (§2)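 Miniaturised shake-flask method: water/n-octanol for log P and PBS pH 7.4/n-octanol for log D, at 25 °C. Tubes were shaken overnight at 500 rpm and centrifuged at 16000 RCF for 20 min to separate the phases. Compound in each phase was quantified by reversed-phase C18 HPLC with the column at 37 °C. Run in triplicate.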

Data set [4] can be described thus: Distribution coefficient, log D of the compound in PBS/n-octanol at pH 7.4 at 25 degC by HPLC method. It is filed as physicochemical. In short, it runs like this:
as §2

Data set [5] in a line: Stability in pH 1.2 SGF assessed as compound remaining level at 120 mg/mL incubated for 24 hrs at 37 degC by HPLC method. The procedure, abridged:
as §1

Data set [6] concerns the target Interleukin-6 (Homo sapiens, UniProt P05231). Put plainly: Inhibition of IL6 (unknown origin).
The target of data set [7] is Tumor necrosis factor (Homo sapiens, UniProt P01375). Put plainly: Inhibition of TNFalpha (unknown origin).
Data set [8] can be described thus: Partition coefficient, log P of the compound. It is filed as physicochemical. To be noted: octanol/water. The procedure, abridged:
as §2

Data set [9] is described as follows: Solubility in pH 3.0 buffer. It is filed as physicochemical.
The nature of data set [10]: Solubility in pH 1.0 buffer. It is filed as physicochemical.
A short description of data set [11]: Solubility in pH 5.0 buffer. It is filed as physicochemical.
A short description of data set [12]: Solubility in water. It is filed as physicochemical.
Data set [13] in a line: Partition coefficient, log P of the compound in water/n-octanol at 25 degC by HPLC method. Conditions: pH 7.4.

Values after ≈ are worked out from the molar mass of the structure shown. Bounds are passed on as bounds.

Chain of Tumor necrosis factor (P01375 whole entry): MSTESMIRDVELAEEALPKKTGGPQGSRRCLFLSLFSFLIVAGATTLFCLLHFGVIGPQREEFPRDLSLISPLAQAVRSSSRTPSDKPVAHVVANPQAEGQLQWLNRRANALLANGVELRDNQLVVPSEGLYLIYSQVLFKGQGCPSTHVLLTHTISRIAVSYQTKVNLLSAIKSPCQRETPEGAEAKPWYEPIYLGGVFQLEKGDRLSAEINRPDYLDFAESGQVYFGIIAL
Chain of Interleukin-6 (P05231 whole entry): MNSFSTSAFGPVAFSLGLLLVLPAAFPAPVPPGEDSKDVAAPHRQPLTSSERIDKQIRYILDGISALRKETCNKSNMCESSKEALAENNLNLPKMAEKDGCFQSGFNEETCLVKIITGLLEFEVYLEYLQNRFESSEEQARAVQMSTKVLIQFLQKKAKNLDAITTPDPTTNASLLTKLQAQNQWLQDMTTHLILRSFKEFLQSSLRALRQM

As for `COc1c(OC(=O)c2ccc(C(C)(C)C)cc2)cc2c(c1OC(=O)c1ccc(C(C)(C)C)cc1)[C@@H]1O[C@H](COC(=O)c3ccc(C(C)(C)C)cc3)[C@@H](OC(=O)c3ccc(C(C)(C)C)cc3)[C@H](OC(=O)c3ccc(C(C)(C)C)cc3)[C@H]1OC2=O`, the Stability in data set [1] worked out at 86.1%; in [5], 109%. The remaining at 24 h in [2] was determined as 104%. Besides, the logP in data set [3] turned out to be 0.771. In addition, the logD in data set [4] worked out at 0.162.
With `CCCCCCCC(=O)OC[C@H]1O[C@H]2c3c(cc(OC(=O)CCCCCCC)c(OC)c3OC(=O)CCCCCCC)C(=O)O[C@@H]2[C@@H](OC(=O)CCCCCCC)[C@@H]1OC(=O)CCCCCCC`, in data set [3], the lipophilicity (logP) worked out at 6.011. The pH-dependent lipophilicity (logD) in data set [4] came to 6.11.
With `COc1c(O)cc2c(c1O)[C@@H]1O[C@H](CO)[C@@H](O)[C@H](O)[C@H]1OC2=O` [BERGENIN], the IC50 in [6] stood at 0.208 µM; in data set [7] it was 12.5 µM. For the same molecule, the logP in data set [8] was -1.06; in [3], -0.555. Also, the Stability in data set [1] is 101%; in [5], 111%. For the same molecule, the remaining at 24 h in [2] came out at 102%. Also, the solubility in data set [9] was 1080 µg/mL (≈ 3.29 mM); in data set [10] it was 1290 µg/mL (≈ 3.93 mM); in data set [11], 1220 µg/mL (≈ 3.72 mM); in data set [12], > 1000 µg/mL. Further, in data set [4], the log distribution coefficient (logD) is -0.947.
In data set [3], `COc1c(OC(=O)c2c(F)cccc2F)cc2c(c1O)[C@@H]1O[C@H](COC(=O)c3c(F)cccc3F)[C@@H](O)[C@H](O)[C@H]1OC2=O` displayed a logP of 1.801. For the same molecule, the logD in [4] came to 1.86.
As to `COc1c(OC(C)=O)cc2c(c1O)[C@@H]1O[C@H](COC(C)=O)[C@@H](O)[C@H](O)[C@H]1OC2=O`, the logP in data set [3] was -0.494. Further, the log distribution coefficient (logD) in [4] was -1.06.
On the same counts, the results for `CCCCCC(=O)OC[C@H]1O[C@H]2c3c(cc(OC(=O)CCCCC)c(OC)c3OC(=O)CCCCC)C(=O)O[C@@H]2[C@@H](OC(=O)CCCCC)[C@@H]1OC(=O)CCCCC` are 5.967 and 6.06.
With `COc1c(OCc2ccccc2)cc2c(c1OCc1ccccc1)[C@@H]1O[C@H](CO)[C@@H](O)[C@H](O)[C@H]1OC2=O`, the Stability in data set [1] was found to be 90.5%; in data set [5], 68.8%. In data set [2], the remaining at 24 h is 52.4%. The logD in data set [4] was found to be 1.98. This molecule also returned a logP in data set [13] of 1.965.
As for `Nc1ncn([C@@H]2O[C@H](CO)[C@@H](O)[C@H]2O)c(=O)n1` [AZACITIDINE], the logP in data set [8] is -3.1. For the same molecule, in data set [12], the solubility was found to be 89000 µg/mL (≈ 364 mM).
In the case of `COc1c(OC(C)=O)cc2c(c1OC(C)=O)[C@@H]1O[C@H](COC(C)=O)[C@@H](OC(C)=O)[C@H](O)[C@H]1OC2=O`, the Stability in data set [1] is 41.8%; in data set [2] (buffer, pH 4, 24 h), 122.03%; in data set [5], 92.3%. Moreover, in [3], the log partition coefficient (logP) is given as 1.181. The molecule further had a logD in data set [4] of 0.429.
In the case of `COc1c(OC(C)=O)cc2c(c1OC(C)=O)[C@@H]1O[C@H](COC(C)=O)[C@@H](OC(C)=O)[C@H](OC(C)=O)[C@H]1OC2=O` [BERGENIN PENTAACETATE], the Stability is 100% in data set [1] and 99.1% in data set [5]. In [2], the remaining at 24 h worked out at 119%. Besides, the logP in data set [3] came to 1.155. Also, the pH-dependent lipophilicity (logD) in data set [4] was found to be 0.516.
In data set [3], `COc1c(OC(=O)c2ccccc2C)cc2c(c1OC(=O)c1ccccc1C)[C@@H]1O[C@H](COC(=O)c3ccccc3C)[C@@H](OC(=O)c3ccccc3C)[C@H](O)[C@H]1OC2=O` had a logP of 1.751. The molecule also returned a pH-dependent lipophilicity (logD) in data set [4] of 1.61.
Take `COc1c(OC(=O)c2c(Cl)cc(Cl)cc2Cl)cc2c(c1O)[C@@H]1O[C@H](COC(=O)c3c(Cl)cc(Cl)cc3Cl)[C@@H](O)[C@H](O)[C@H]1OC2=O`: the Stability in data set [1] stood at 87.5%; in data set [5], 86.5%. Besides, the remaining at 24 h in [2] amounted to 76%. For the same molecule, the logP in data set [3] was determined as 3.693. Besides, the logD in [4] was 3.89.
As to `COc1c(O)cc2c(c1O)[C@@H]1O[C@H](COC(=O)c3ccc([N+](=O)[O-])cc3)[C@@H](O)[C@H](O)[C@H]1OC2=O`, in data set [3], the lipophilicity (logP) turned out to be 1.563. The molecule further registered a pH-dependent lipophilicity (logD) in data set [4] of 1.53.
Regarding `COc1c(OC(=O)c2ccc([N+](=O)[O-])cc2)cc2c(c1O)[C@@H]1O[C@H](COC(=O)c3ccc([N+](=O)[O-])cc3)[C@@H](O)[C@H](O)[C@H]1OC2=O`, the Stability in data set [1] was determined as 59.5%; in data set [5], 91.6%. For the same molecule, the remaining at 24 h in data set [2] amounted to 45%. Besides, in [3], the logP came to 2.508. For the same molecule, the logD in data set [4] was 2.65.
As to `COc1c(OC(=O)c2ccc(C(C)(C)C)cc2)cc2c(c1OC(=O)c1ccc(C(C)(C)C)cc1)[C@@H]1O[C@H](COC(=O)c3ccc(C(C)(C)C)cc3)[C@@H](O)[C@H](O)[C@H]1OC2=O`, the results for the Stability in data set [1] and in [5] were 93.5% and 106%, respectively. Further, the remaining at 24 h in data set [2] is 95%. The logP in data set [3] was 0.599. The same molecule returned a logD in data set [4] of 0.552.
Take `CCCOc1cc2c(c(OCCC)c1OC)[C@@H]1O[C@H](CO)[C@@H](O)[C@H](O)[C@H]1OC2=O`: the logP in data set [3] is recorded as 1.655. This molecule came in with a log distribution coefficient (logD) in data set [4] of 1.51.
In the case of `CCCCOc1cc2c(c(OCCCC)c1OC)[C@@H]1O[C@H](CO)[C@@H](O)[C@H](O)[C@H]1OC2=O`, the logD in data set [4] came to 2.83. Also, the logP in [13] is given as 2.495.
In turn, `COc1c(OC(=O)CC(C)C)cc2c(c1OC(=O)CC(C)C)[C@@H]1O[C@H](COC(=O)CC(C)C)[C@@H](OC(=O)CC(C)C)[C@H](OC(=O)CC(C)C)[C@H]1OC2=O` yielded a lipophilicity (logP) in data set [3] of 6.358. Besides, the log distribution coefficient (logD) in [4] turned out to be 6.45.
For the molecule `COc1c(OC(=O)c2ccccc2)cc2c(c1OC(=O)c1ccccc1)[C@@H]1O[C@H](COC(=O)c3ccccc3)[C@@H](O)[C@H](O)[C@H]1OC2=O`, in data set [3], the logP is listed as 2.553. In addition, the logD in data set [4] was 1.77.

The term logP denotes a log measure of how a compound divides between an organic and an aqueous phase. High values mean a more lipophilic compound, low ones a more hydrophilic compound. The term logD denotes the decadic logarithm of the distribution of all forms, ionised or not, between an organic phase and buffer at a given pH. Read a low logD as lower lipophilicity. In general, IC50 refers to the concentration needed to halve the response being measured. A word on the solubility: it is how much of the substance goes into solution per volume.
